An excerpt weighted towards active compounds, which were near 0.7% of everything screened.
Xi reactivation: X-chromosome reactivation activator; XiGFP mouse fibroblasts, % GFP-positive cells imaging, 3 d; cells co-treated with 5-aza-dC sensitizer; scaled so ellipticine positive control = 100%; activation, % at 7.58 µM; actives 0.055% (n = 360,000); AID 743238;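 active means mean normalized replicate activation at least 10% and every replicate at or above 10%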;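 further: 0% = median of on-plate neutral control wells and 100% = ellipticine 6 µM median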
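Assay system: SV40-immortalized XiGFP fibroblast cells, line 68-5-11; buffer or medium: DMEM plus 5-aza-dC sensitizer; compound: one concentration, pinned; timing: compounds 3 days, fix/stain 15 min at room temperature; benchmarks: positive control ellipticine, 6 µM final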
N-glyco inh: N-linked glycosylation inhibition. reporter increase, % at 12.5 µM. actives 0.23% (n = 360,000). D54 ERlucT glycosylation luciferase reporter, 24 h; percent of 100 nM tunicamycin response;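 active means mean luciferase reporter signal, scaled so untreated is 0 and the glycosylation-blocking control 100, at or above a set limit in every replicate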;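 further: luciferase carries N-glycosylation sites so blocking glycosylation raises the light; 0% = median of neutral control wells and 100% = median of 100 nM tunicamycin wells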
NPR2 activator: GC-B (human) receptor activation; actives 0.11% (n = 370,000); HEK293-GC-B cells, CNP EC30, cGMP TR-FRET; 0% at EC30 CNP, 100% saturating CNP; activation, % at 10 µM;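 active means activation at 10 µM reaching about 35% in either raw or pattern-adjusted values, limit read from the data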
Vif inh: blocks HIV Vif function. HEK293T cells, Vif self-association by quenched fluorescence, imaging, 24 h. inhibition, % at 7.49 µM. actives 0.35% (n = 340,000). AID 602346; in the data active means inhibition above about 50%, passing the limit was not always enough
GC-A act: GC-A (human) enzyme activation. HEK293 GC-A cells, cGMP TR-FRET, EC30 ANP; 0% at EC30 ANP, 100% saturating ANP. actives 0.14% (n = 370,000). P16066. activation, % at 10 µM; in the data active means activation above about 40%
CaV13 FRET inh: Primary screen for inhibitors of IQ motif and Ca2+-dependent inactivation inhibitor domain binding in CACNA1D, Förster resonance energy transfer in living cells, … | HEK cells, CFP/YFP FRET ICDI-IQ, plate reader, 10 min; percent FRET-ratio fall versus neutral wells | inhibition, % at 12.3 µM | actives 0.098% (n = 340,000) | AID 743397;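 active means mean replicate inhibition of at least 30% and at least 1% of replicates passing that level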;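 further: 0% = median of the neutral control wells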
* hit, by the source's call; ? = inconclusive; / = not tested or not shown; + = active, no number.

SMILES | Xi reactivation | N-glyco inh | NPR2 activator | Vif inh | GC-A act | CaV13 FRET inh
Cc1c(C=O)c2ccccn2c1C(=O)c1ccccc1Cl | 0.0 | -1.8 | -8.1 | 0.4 | -13.4 | -2.6
C[C@H](CO)N1C[C@H](C)[C@@H](CN(C)C(=O)Nc2ccc(C(F)(F)F)cc2)Oc2ccc(NC(=O)Nc3cccc4ccccc34)cc2CC1=O | -1.2 | / | / | / | / | /
COC(=O)NC(=C(Cl)Cl)S(=O)(=O)c1ccccc1 | / | 50.7* | 5.4 | 11.9 | 4.0 | -1.3
CC(C)(C)OC(=O)[C@H](Cc1ccccc1)NC(=O)c1nc[nH]c1C(=O)N1CCc2ccccc2C1 | 0.0 | 32.7* | 3.2 | 5.2 | -4.4 | -10.4
NC1=NC(=O)/C(=C/c2cn(CCC(=O)O)nc2-c2ccc(Cl)cc2)S1 | 0.2 | 1.8 | 0.8 | 5.6 | 0.4 | -12.5
CC(/C=N/NC(=O)c1cc(-c2ccc(C)s2)[nH]n1)=C\c1ccccc1 | 0.2 | 26.6* | -7.9 | 2.2 | -8.8 | -4.6
O=C(CCCCCN1C(=O)c2ccccc2C1=O)Nc1ccccc1 | / | 4.0 | 0.6 | 6.2 | -1.0 | -8.6
CCOC(=O)Nc1ccc(NCc2ccc(F)cc2)nc1N | 3.5 | 0.8 | -1.7 | + | -2.9 | -6.0
Cc1oc(C(C)(C)C)cc1-c1cc(NC(=O)c2ccc([N+](=O)[O-])cc2)n[nH]1 | 0.0 | 1.0 | 56.6* | 1.5 | 43.5* | -4.4
C[C@@H]1CCCCO[C@@H](CN(C)Cc2ccc3c(c2)OCO3)[C@H](C)CN([C@@H](C)CO)C(=O)c2cc(NC(=O)Nc3ccc(C(F)(F)F)cc3)ccc2O1 | 0.3 | / | / | / | / | /
COc1cccc(OCC(O)CN2CCN(CCN3C(=O)c4cccc5cccc(c45)C3=O)CC2)c1 (stereo not drawn) | 0.0 | 34.3* | 4.9 | -2.0 | 6.0 | -4.5
Cc1ccc(-n2nnnc2CNC(=O)C(=O)c2c[nH]c3ccccc23)cc1C | 0.2 | 2.1 | 4.1 | 3.0 | 2.1 | 49.0*
C[C@H]1CN([C@@H](C)CO)C(=O)c2cc(N(C)C)ccc2O[C@H]1CN(C)S(C)(=O)=O | -1.0 | / | / | / | / | /
Cc1ccc(S(=O)(=O)Nc2ccc3c(c2)C(=O)N([C@H](C)CO)C[C@@H](C)[C@H](CN(C)C(=O)Nc2ccc(F)cc2)O3)cc1 | -0.8 | / | / | / | / | /
COc1ccc(-c2cn3cc(C(=O)NN)ccc3n2)cc1 | 0.2 | 2.5 | -8.6 | -0.9 | -9.8 | -2.0
CN1c2ccc(-c3ccccc3)cc2[C@H]2[C@H](CCN2C(=O)c2ccccn2)[C@@H]1CO | 0.0 | / | / | / | / | /
COc1ccccc1/C=C/C(=O)OCCCN(C)C | 70.6* | -1.4 | 8.1 | 1.6 | 0.9 | -3.7
COc1ccccc1-c1cn(CC[C@H]2CC[C@H](NC(=O)c3cnccn3)[C@@H](CO)O2)nn1 | -0.4 | / | / | / | / | /
CCn1c(=O)cc(OCC(=O)O)c2ccccc21 | / | -1.6 | -1.1 | / | 1.4 | -5.3
CN(C)C(=O)COC(=O)c1ccccc1Nc1ccc(SC(F)F)cc1 | 0.0 | -9.3 | 0.7 | -0.8 | 41.9* | -4.1
CCNC(=O)[C@@H]1[C@@H](CO)[C@@H]2Cn3c(cccc3=O)[C@@H]2N1Cc1ccccc1Cl | 0.4 | / | / | / | / | /
O=C(NCC1CC1)[C@@H]1N[C@@H]2c3ccc(-c4ccccc4F)c(=O)n3C[C@@H]2[C@H]1CO | -0.1 | / | / | / | / | /
CN(C)c1ccc(C=Cc2ccnc3c(O)cccc23)cc1 | 2.3 | -8.2 | 3.0 | 50.9* | 4.2 | -8.7
O=C1OCCC1Sc1nnnn1-c1ccc(Cl)cc1 (stereo not drawn) | 0.5 | -5.3 | 18.6 | -4.4 | 65.2* | -7.0
COc1ccc(Nc2c(-c3ccc(C)cc3)nc3cnccn23)cc1 | -0.2 | -2.4 | 47.9* | -2.6 | 46.1* | -15.8
SMILES | Xi reactivation | N-glyco inh | NPR2 activator | Vif inh | GC-A act | CaV13 FRET inh
CCCCn1c(N)c(N(CC)C(=O)c2cc(CC)c(C)s2)c(=O)[nH]c1=O | 0.2 | -2.5 | 5.4 | 54.8* | 0.0 | -3.9
COc1ccc(-n2c(SCC(=O)Nc3cc(C)on3)nc3c([nH]c4ccccc43)c2=O)cc1 | 0.0 | -1.7 | 3.1 | 23.7 | 77.2* | -7.0
CCCCn1c(-c2ccncc2)nc2c1c(=O)[nH]c(=O)n2CC(C)C | / | 2.1 | -3.4 | 56.9* | 0.6 | -5.2
Cc1ccc(NS(=O)(=O)c2ccc3c(c2)n(C)c(=O)n3C)c(C)c1 | 0.0 | 10.2 | 6.7 | -10.7 | 3.4 | -3.0
COCCNC(=O)C[C@@H]1CC[C@@H]2[C@@H](COc3ccc(NC(=O)Nc4ccccc4)cc3C(=O)N2C)O1 | 0.1 | / | / | / | / | /
O=C(C=Cc1ccco1)c1ccco1 | -0.1 | 3.0 | 0.8 | ? | 1.2 | -5.1
O=C(C[C@H]1C=C[C@H](NC(=O)Nc2ccc(F)cc2)[C@H](CO)O1)NCc1ccccn1 | -0.4 | / | / | / | / | /
CC(C)NC(=O)N(C)C[C@@H]1Oc2ccc(NC(=O)Nc3ccc4c(c3)OCO4)cc2C(=O)N([C@@H](C)CO)C[C@H]1C | 0.0 | / | / | / | / | /
CCOC(=O)C1CCN(Cc2cc(Cl)c3ccccc3c2O)CC1 | / | 44.0* | / | 6.6 | / | /
Cc1ccc(C)c(N2CCN(c3cnn(-c4nc5ccccc5s4)c(=O)c3Cl)CC2)c1 | 0.1 | 113.7* | 1.8 | -2.1 | -4.6 | -4.8
N#C[C@H]1[C@H](c2ccc(-c3cccnc3)cc2)[C@@H](CO)N1C(=O)C1CCC1 | -0.2 | / | / | / | / | /
CC[C@@]1(c2ccccc2OC)ON(c2ccccc2C(F)(F)F)C1=O | 0.1 | 43.1* | -0.3 | -9.8 | -7.9 | -4.9
CC(C)NC(=O)Nc1cccc2c1O[C@@H](CN(C)S(=O)(=O)c1cccs1)[C@@H](C)CN([C@H](C)CO)C2=O | -0.2 | / | / | / | / | /
O=C(CCN1CCCCC1)c1ccccc1 | / | -0.4 | -9.0 | -2.7 | 62.0* | -7.1
Cc1ccc(C(=O)Nc2ccccc2C(=O)N2CC(C)OC(C)C2)cc1 (stereo not drawn) | 0.0 | 45.5* | 6.4 | 5.1 | 1.8 | -11.6
COc1ccc2c3c(n(C)c2c1)[C@@H](CO)N(CC1CC1)CC31CCN(S(=O)(=O)c2cn(C)cn2)CC1 | 0.2 | / | / | / | / | /

Screens as filed in PubChem BioAssay.
